Laboratory results as given in ChEMBL document CHEMBL2407075, “Sulphonamido-quinoxalines: search for anticancer agent” (Eur J Med Chem, 2013).

Columns and labels:
Type in all cases: functional
LOX IMVI = test: Growth inhibition of human LOXIMVI cells assessed as cell growth at 10^-8 M after 48 hrs by sulforhodamine B assay; conditions: read-out: Activity
HT-29 = test: Growth inhibition of human HT-29 cells assessed as cell growth at 10^-7 M after 48 hrs by sulforhodamine B assay; conditions: HT-29, 48 h, read-out: Activity
Procedure, shortened: (§1)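 Five-dose screen at NCI. Cells in RPMI 1640 with 5% FBS and 2 mM L-glutamine, seeded at 5000–40,000 cells/well and grown 24 h at 37 °C, 5% CO2 before dosing, with time-zero plates TCA-fixed. Drug diluted from DMSO stock to 0.01, 0.1, 1, 10 and 100 µM final, 48 h. Cells fixed with cold TCA (10% final), stained with 0.4% SRB and read at 515 nm. Percent growth from Tz, control and test absorbances; GI50, TGI and LC50 from dose-response curves.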

T47D = test: Growth inhibition of human T47D cells assessed as cell growth at 10^-7 M after 48 hrs by sulforhodamine B assay; conditions: read-out: Activity
ACHN = test: Growth inhibition of human ACHN cells assessed as cell growth at 10^-5 M after 48 hrs by sulforhodamine B assay; conditions: read-out: Activity
Procedure, shortened: (§2)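 Five-dose NCI-60 run (0.01, 0.1, 1, 10 and 100 µM, as 10-fold dilutions from a DMSO stock made at 400× the top final level). Cells were grown in RPMI 1640 with 5% FBS and 2 mM glutamine and plated for 24 h. They were then exposed for 48 h at 37 °C and 5% CO2. TCA fixation was followed by SRB staining with A515 read-out. Percent growth was taken relative to time-zero and control plates.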

MOLT-4 = test: Growth inhibition of human MOLT4 cells assessed as cell growth at 10^-8 M after 48 hrs by sulforhodamine B assay; conditions: MOLT-4, 48 h, read-out: Activity
SF-539 = test: Growth inhibition of human SF539 cells assessed as cell growth at 10^-6 M after 48 hrs by sulforhodamine B assay; conditions: SF-539, 48 h, read-out: Activity
CAKI-1 = test: Growth inhibition of human CAKI-1 cells assessed as cell growth at 10^-5 M after 48 hrs by sulforhodamine B assay; conditions: CAKI-1, 48 h, read-out: Activity; procedure, shortened: as §2
SF-268 [1] = test: Growth inhibition of human SF268 cells assessed as cell growth at 10^-4 M after 48 hrs by sulforhodamine B assay; conditions: SF-268, 48 h, read-out: Activity
HCT-116 = test: Growth inhibition of human HCT116 cells assessed as cell growth at 10^-5 M after 48 hrs by sulforhodamine B assay; conditions: HCT-116, 48 h, read-out: Activity; procedure, shortened: as §1
TK-10 = test: Growth inhibition of human TK10 cells assessed as cell growth at 10^-6 M after 48 hrs by sulforhodamine B assay; conditions: TK-10, 48 h, read-out: Activity
UACC-62 = test: Growth inhibition of human UACC62 cells assessed as cell growth at 10^-6 M after 48 hrs by sulforhodamine B assay; conditions: UACC-62, 48 h, read-out: Activity
[2] = Growth inhibition of human EKVX cells assessed as cell growth at 10^-8 M after 48 hrs by sulforhodamine B assay; conditions: read-out: Activity; procedure, shortened: as §1
COLO 205 = test: Growth inhibition of human COLO205 cells assessed as cell growth at 10^-5 M after 48 hrs by sulforhodamine B assay; conditions: COLO 205, 48 h, read-out: Activity; procedure, shortened: as §2
SNB-19 = test: Growth inhibition of human SNB19 cells assessed as cell growth at 10^-4 M after 48 hrs by sulforhodamine B assay; conditions: SNB-19, 48 h, read-out: Activity
SK-OV-3 = test: Growth inhibition of human SKOV3 cells after 48 hrs by sulforhodamine B assay; conditions: SK-OV-3, 48 h; for CC50: read-out: LC50 (the source's name)
Procedure, shortened: (§3)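 Five-dose NCI 60 screen at 0.01, 0.1, 1, 10 and 100 µM, 48 h exposure after 24 h preincubation, in RPMI 1640 with 5% FBS and 2 mM glutamine. Fixed with TCA (10% final for adherent cells, 16% for suspension cells), stained with SRB, A515 read. Percent growth uses time-zero (Tz), control and treated plates. GI50, TGI and LC50 are read from the dose-response curves.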

SK-MEL-5 = test: Growth inhibition of human SK-MEL-5 cells assessed as cell growth at 10^-6 M after 48 hrs by sulforhodamine B assay; conditions: SK-MEL-5, 48 h, read-out: Activity
NCI-H460 = test: Growth inhibition of human NCI-H460 cells after 48 hrs by sulforhodamine B assay; conditions: NCI-H460, 48 h; for CC50: read-out: LC50 (the source's name)
Procedure, shortened: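 Adherent cells in RPMI 1640 with 5% FBS and 2 mM L-glutamine were plated at 5000–40,000 cells/well and grown 24 h. Five concentrations (0.01–100 µM, DMSO stock) were added for 48 h at 37 °C. Cells were fixed with cold TCA (10% final) and stained with SRB, read at 515 nm. GI50 came from log concentration–growth curves against time-zero and control plates.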

HL-60(TB) = test: Growth inhibition of human HL-60(TB) cells assessed as cell growth at 10^-4 M after 48 hrs by sulforhodamine B assay; conditions: HL-60, 48 h, read-out: Activity
Procedure, shortened: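 HL-60(TB) suspension cells were treated 48 h at 37 °C within the five-dose series (0.01–100 µM), fixed with 16% final TCA and SRB-stained, read at 515 nm. Percentage growth at each concentration = (Ti−Tz)/(C−Tz)×100, or (Ti−Tz)/Tz×100 when Ti<Tz, with time-zero (Tz) and untreated control (C) plates.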

U-251 = test: Growth inhibition of human U251 cells assessed as cell growth at 10^-7 M after 48 hrs by sulforhodamine B assay; conditions: U-251, 48 h, read-out: Activity
[3] = Growth inhibition of human Hs 578T cells assessed as cell growth at 10^-5 M after 48 hrs by sulforhodamine B assay; conditions: read-out: Activity; procedure, shortened: as §1
SF-268 [4] = test: Growth inhibition of human SF268 cells assessed as cell growth at 10^-8 M after 48 hrs by sulforhodamine B assay; conditions: SF-268, 48 h, read-out: Activity
OVCAR-4 = test: Growth inhibition of human OVCAR4 cells after 48 hrs by sulforhodamine B assay; conditions: OVCAR-4, 48 h; for CC50: read-out: LC50 (the source's name); procedure, shortened: as §3
NCI-H23 = test: Growth inhibition of human NCI-H23 cells assessed as cell growth at 10^-7 M after 48 hrs by sulforhodamine B assay; conditions: NCI-H23, 48 h, read-out: Activity
SNB-75 = test: Growth inhibition of human SNB75 cells assessed as cell growth at 10^-7 M after 48 hrs by sulforhodamine B assay; conditions: SNB-75, 48 h, read-out: Activity
[5] = Growth inhibition of human HCC2998 cells assessed as cell growth at 10^-6 M after 48 hrs by sulforhodamine B assay; conditions: HCC 2998, 48 h, read-out: Activity; procedure, shortened: as §1
OVCAR-5 = test: Growth inhibition of human OVCAR5 cells assessed as cell growth at 10^-8 M after 48 hrs by sulforhodamine B assay; conditions: OVCAR-5, 48 h, read-out: Activity

O=S(=O)(Nc1ccc(Cl)cc1)c1ccc2nc(-c3ccccc3)c(-c3ccccc3)nc2c1
growth at 0.01 µM (LOX IMVI): 99% | growth at 0.1 µM (HT-29): 100% | growth at 0.1 µM (T47D): 90% | growth at 10 µM (ACHN): 6% | growth at 0.01 µM (MOLT-4): 97% | growth at 1 µM (SF-539): 101% | growth at 10 µM (CAKI-1): -35% | growth at 100 µM (SF-268 [1]): 76% | growth at 10 µM (HCT-116): 1% | growth at 1 µM (TK-10): 108% | growth at 1 µM (UACC-62): 76% | growth at 0.01 µM [2]: 97% | growth at 10 µM (COLO 205): -11% | growth at 100 µM (SNB-19): 83% | TGI (SK-OV-3): > 100 µM | CC50 (SK-OV-3): > 100 µM | growth at 1 µM (SK-MEL-5): 83% | CC50 (NCI-H460): > 100 µM | growth at 100 µM (HL-60(TB)): 45% | growth at 0.1 µM (U-251): 94% | growth at 10 µM [3]: 3% | growth at 0.01 µM (SF-268 [4]): 94% | TGI (OVCAR-4): > 100 µM | CC50 (OVCAR-4): > 100 µM | growth at 0.1 µM (NCI-H23): 92% | growth at 0.1 µM (SNB-75): 68% | growth at 1 µM [5]: 102% | growth at 0.01 µM (OVCAR-5): 95%

O=S(=O)(Nc1ccccn1)c1ccc2nc(-c3ccccc3)c(-c3ccccc3)nc2c1
growth at 0.01 µM (LOX IMVI): 97% | growth at 0.1 µM (HT-29): 97% | growth at 0.1 µM (T47D): 85% | growth at 10 µM (ACHN): 6% | growth at 0.01 µM (MOLT-4): 96% | growth at 1 µM (SF-539): 96% | growth at 10 µM (CAKI-1): -11% | growth at 100 µM (SF-268 [1]): 64% | growth at 10 µM (HCT-116): 1% | growth at 1 µM (TK-10): 114% | growth at 1 µM (UACC-62): 75% | growth at 0.01 µM [2]: 100% | growth at 10 µM (COLO 205): -73% | growth at 100 µM (SNB-19): 62% | GI50 (SK-OV-3): 3.58 µM | TGI (SK-OV-3): > 100 µM | CC50 (SK-OV-3): > 100 µM | growth at 1 µM (SK-MEL-5): 78% | TGI (NCI-H460): > 100 µM | CC50 (NCI-H460): > 100 µM | growth at 100 µM (HL-60(TB)): 29% | growth at 0.1 µM (U-251): 97% | growth at 10 µM [3]: -11% | growth at 0.01 µM (SF-268 [4]): 93% | GI50 (OVCAR-4): 2.79 µM | TGI (OVCAR-4): > 100 µM | CC50 (OVCAR-4): > 100 µM | growth at 0.1 µM (NCI-H23): 94% | growth at 0.1 µM (SNB-75): 90% | growth at 1 µM [5]: 100% | growth at 0.01 µM (OVCAR-5): 93%
